Compound activity as filed in PubChem.
This is a sample that favours compounds with a hit; in the whole collection about 3.5% have one here.
Env fusion inh: inhibitors of HIV-1 Env-driven cell-cell fusion, primary screen, HeLa-JRFL effector, CEM21 target cells, luciferase; AID 651610, 2012; inhibition, % at 12.3 µM; actives 1.1% (n = 360,000);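 active = mean replicate inhibition score of at least 50 and every replicate individually at or above 50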
FGF22 binding: binders of human FGF22 protein, primary screen, FGF22 synaptogenesis inhibitor project, biophysical, thermal shift, single point. activity (Tm shift, normalised), % at 9.99 µM. recombinant FGF22 thermal shift, SYPRO orange fluorescence; percent of sucrose octasulfate shift, DMSO zero. AID 651658, 2012. actives 1.5% (n = 340,000);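 active = mean Tm shift, scaled 0 neutral to 100 positive control, at about 1.3% or above, every replicate too, limit read from the data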
ERAP1 HTS inh: human ERAP1 aminopeptidase inhibitors, primary screen, biochemical, single point, plate reader; AID 652197, 2013; actives 0.15% (n = 340,000); inhibition, % at 10.7 µM; recombinant ERAP1, Leu-AMC fluorescence, 60 min; Endoplasmic reticulum aminopeptidase 1 (Homo sapiens), Q9NZ08;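 active = mean replicate inhibition of at least 30%, or all replicates individually reaching that 30% level; inactive = mean below 30% and not every replicate reaching it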
PGC1a acetyl inh: inhibitors of PGC1a acetylation signal, primary screen, cell-based, U2OS, AlphaScreen, inhibitor mode; AlphaScreen anti-acetyl-lysine; with virally co-expressed GCN5 acetyltransferase; inhibition, % at 15.6 µM; actives 0.17% (n = 350,000); AID 651687, 2012;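 active = every replicate shows inhibition of at least 40%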
Cneo AK release: Cryptococcus neoformans cell lysis inducers, primary screen, AK release luminescence, single concentration; C. neoformans lysis, adenylate kinase release luminescence, 4 h; normalised: neutral wells 0, clomiphene wells 100; lysis activity, % at 15 µM; actives 0.2% (n = 360,000); AID 651654, 2012;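 active = mean lysis activity across replicates of at least 80%, whatever share of replicates individually reach that level; inactive = mean lysis activity below 80%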
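Material: C. neoformans cells | Amount: Yeast cell density of 5 × 10^6 cells/mL | Medium: Fresh YPD growth medium | Dosing: Single dose | Times: Static 4 h at 37 °C with compound, 1 h detection | Detection: AK luminescence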
Ecoli rRNA inh: reduced GFP signal of wild-type E. coli, primary screen, bacterial rRNA inhibitor project, GFP/RFP fluorescence, OD600, single point; GFP signal change (wild-type ribosome), % (concentration not given with the values); E. coli WT GFP vs humanized-ribosome RFP mutants, 24 h; stronger effect = lower value; DMSO median 0, no signal -100; actives 1.6% (n = 350,000); AID 720706, 2013;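 active = significant combined selectivity score with lowered wild-type GFP, culture density cut under 30%, mutant RFP and density less affected; inactive = any of these conditions unmet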
A number is an active result; - = inactive; . = no result shown; [ ] = dose if it differs, or a comment.

SMILES	Env fusion inh	FGF22 binding	ERAP1 HTS inh	PGC1a acetyl inh	Cneo AK release	Ecoli rRNA inh
Cc1ccc(C(=O)Nc2ccc3ccccc3c2)cc1	-	-	-	-	-	-
Cc1cc(N(C)C)c(C#N)c(N2CCCCC2)n1	-	.	.	-	-	.
Cc1ccc(C2=NN=C(NC(=O)CSc3nncn3C)SC2)cc1	-	-	-	.	-	-23.1
CC1CCc2c(sc3ncn(Cc4ccc(C(=O)O)cc4)c(=O)c23)C1 (stereo unspecified)	-	43.2	-	-	-	-
O=C(N=Nc1c(O)[nH]c2ccccc12)c1ccccc1NS(=O)(=O)c1cccs1	-	-	-	.	.	.
O=[N+]([O-])c1cccc(-c2csc(N/N=C/c3cccc(O)c3)n2)c1	-	-	-	-	.	-41.5
CC(=O)Nc1ccc(C(=O)NNC(=O)c2cccs2)cc1	-	44	-	.	.	-
CCCC(=O)Nc1ccc2c(c1)C(=O)N(C)C[C@H](OC)[C@H](C)CN(Cc1cccc(F)c1)[C@H](C)CO2	.	-	.	-	.	-
CCSc1cc(C2C(C#N)=C(N)OC(C)=C2C(=O)OC)c(C)o1 (stereo unspecified)	-	.	.	-	-	.
Cc1ccc(C2CC(c3cccs3)=NN2C(=O)c2ccco2)o1 (stereo unspecified)	-	44.3	-	.	-	-
CNS(=O)(=O)c1cccc(C(=O)OCC(=O)c2c(N)n(Cc3ccccc3)c(=O)n(C)c2=O)c1	-	-	-	.	-	-26
O=S(=O)(c1ccc(F)cc1)N1CCc2ccccc21	-	-	-	-	-	-
Cc1cc(C)c2nc(Nc3nc(CSc4nc5ccccc5[nH]4)cc(=O)[nH]3)nc(C)c2c1	83.5	-	.	.	.	-
O=C(NNC(=O)c1cc2cc(OC(F)(F)F)ccc2[nH]1)c1cccc(C(F)(F)F)c1	-	-	-	.	.	-21
Cc1ccc(S(=O)(=O)N(C)C[C@H]2Oc3ccc(NC(=O)Cc4cn(C)c5ccccc45)cc3CC(=O)N([C@@H](C)CO)C[C@@H]2C)cc1	-	-	-	-	-	-
CCN(CC)S(=O)(=O)c1ccc(C(=O)NNC(=O)C2COc3ccccc3O2)cc1 (stereo unspecified)	-	-	-	-	-	-
O=C(Nc1nc2cc3c(cc2s1)OCCO3)c1ccco1	58	-	-	.	-	.
CC(C)c1ccc(N(CC(=O)NCc2cccnc2)S(=O)(=O)c2ccccc2)cc1	-	-	-	.	-	-
CN1CCN(c2ccc(-c3cccc(NC(=O)COc4ccc(Cl)cc4)c3)nn2)CC1	-	-	-	-	-	-30
CC(NC(=O)/C(C#N)=C/c1ccc(OCC(=O)O)cc1)c1ccccc1 (stereo unspecified)	-	-	35	.	-	-
COC(=O)Nc1nc2ccc(-c3n[nH]c(=O)c4ccccc34)cc2[nH]1	-	.	.	.	.	.
Cc1cc2ccc(C)c(C)c2nc1SCC(=O)c1cccs1	-	.	.	-	-	.
O=C(Cc1ccccn1)N1CC(=O)N2[C@@H](CO)[C@H](c3ccc(C#CC4CCCC4)cc3)[C@@H]2C1	.	.	32	.	.	-
CC(C)CC[n+]1ccccc1/C=C/c1ccc(N(C)C)cc1	60.6	-	-	-	-	-
Cc1ccc(S(=O)(=O)N(C)S(=O)(=O)c2ccc(C)cc2)cc1	-	-	-	.	-	-
SMILES	Env fusion inh	FGF22 binding	ERAP1 HTS inh	PGC1a acetyl inh	Cneo AK release	Ecoli rRNA inh
Brc1ccc2c(c1)C(C1=NCCN1)c1ccccc1CS2 (stereo unspecified)	61.9	-	-	-	-	-
COCC(C)n1c(SCC(=O)Nc2cc(C)on2)nc2ccccc2c1=O (stereo unspecified)	-	.	-	.	-	-
O=S(=O)(Nc1cccc(S(=O)(=O)N2CCCCCC2)c1)c1ccc(F)cc1F	-	-	-	-	.	-
CCCCOn1c(C)c(C(C)=O)c2c3no[n+]([O-])c3ccc21	-	-	-	.	-	.
O=[N+]([O-])c1ccc(Nc2ccc(F)cc2)nc1	-	.	.	.	.	.
O=c1[nH]c(=S)[nH]cc1Oc1ccc(Cl)cc1Cl	-	-	-	.	-	-24.6
CCN(CC(=O)NCCCN1CCOCC1)S(=O)(=O)c1ccc(F)cc1	-	-	-	-	-	-
C[C@H](CO)N1C[C@H](C)[C@H](CN(C)S(=O)(=O)c2ccc(F)cc2)Oc2ccc(NC(=O)Cc3cn(C)c4ccccc34)cc2CC1=O	56[16.7 µM]	-	-	-	-	-
CCC(C)NC(=O)NCc1ccccc1F (stereo unspecified)	-	-	-	-	-	-
O=C(CSc1ccccc1C(=O)NCc1ccccc1)NC12CC3CC(CC(C3)C1)C2	75.6	.	.	.	.	.
CCOC(=O)C1CCN(C(=O)CCN2C(=O)C3C4C=CC(C4)C3C2=O)CC1 (stereo unspecified)	-	.	.	-	-	.
CCOC(=O)c1sc(NC(=O)Nc2ccc(Cl)cc2)cc1C	74.5	.	.	-	-	.
CC1(C)CC(=O)CC(C)(C)N1OC(=O)c1ccncc1	-	.	.	-	-	.
Cc1ccc(C(C(=O)NC2CCCCC2)N(C(=O)CCCC(=O)Nc2ccccn2)c2ccc3c(c2)OCCO3)cc1 (stereo unspecified)	-	.	.	.	.	.
O=C1C(Cl)=C(N2CCOCC2)C(=O)N1c1cccc(Cl)c1	-	.	.	-	-	.
Cc1ccccc1NS(=O)(=O)c1ccc2[nH]c(=O)[nH]c2c1	-	43	-	-	.	-
Cc1nc2ccccc2n1Cc1ccccc1	-	-	-	.	-	-
CCCCCCn1c(N2CCCC2)nc2c1c(=O)[nH]c(=O)n2C	-	-	-	-	-	-
Cn1ccc2c(-c3cccc4ccccc34)cc3c(c21)C1CCC3O1 (stereo unspecified)	-	-	-	-	-	-
Cn1c(N)c(S(=O)(=O)NCc2ccc(Cl)cc2)c(=O)n(C)c1=O	-	43.6	-	.	.	.
O=S(=O)(Nc1ccc(O)c2ncccc12)c1ccccc1F	-	-	-	-	-	-
CC(C)CC(NC(N)=O)C(=O)NCCc1ccc(Cl)cc1 (stereo unspecified)	-	-	-	.	.	-
